Converted amounts (≈) assume the structure as drawn. The source made the active and inactive calls. The calls are words filed in the database; no cut-off is given here.

The values that follow come from ChEMBL document CHEMBL5029154, “Design, Synthesis, and Biological Evaluation of Organic Nitrite (NO2-) Donors as Potential Anticerebral Ischemia Agents” (J Med Chem, 2021).

Data set [1] can be described thus: Stability of the compound in pH 6 phosphate buffer assessed as half life at 200 uM measured after 24 hrs by HPLC analysis. It is filed as physicochemical. Conditions: phosphate buffer pH 6, pH 6.
Data set [2] in a line: GSH reactivity assessed as reaction rate measured at 4 equiv of GSH upto 24 hrs by HPLC analysis. It is filed as ADME.
A short description of data set [3]: Solubility of compound in water. It is filed as physicochemical.
The nature of data set [4]: Drug metabolism in Sprague-Dawley rat assessed as peak nitrite release in plasma at 10 mg/kg, iv measured upto 120 mins by ion chromatography. It is filed as ADME, organism-based. Conditions: in vivo, 2 h. The method, boiled down: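 Male SD rats (N = 3/group) received a single iv dose. Plasma was sampled at 2, 5, 15, 30, 60, 90 and 120 min. Nitrite was quantified by ion chromatography. Values are mean ± SD.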

Data set [5] in a line: Neuroprotective activity against in OGD/R-induced rat primary cortical neuron apoptosis assessed as viable cells pretreated at 1.8 uM for 24 hrs followed by subjected to OGD for 2 hrs measured after 24 hrs under normoxic condition by PI/FITC-H staining based flow cytometry (reference value: 31.55%). It is filed as functional. Conditions: Cortical neurone, read-out: Activity. The essentials: (§1)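 Cortical neurons were isolated from SD rat cortex by enzymatic digestion, plated on poly-lysine in 10% FBS DMEM, and pretreated 24 h at 1.8 μM in basal medium with 2% B27. OGD was run in glucose/FBS-free DMEM under 1% O₂, followed by 24 h reoxygenation in 10% FBS DMEM. Viability was read by MTT; apoptosis was also assessed. Three independent experiments.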
For orientation: Flow cytometry measures light scatter and fluorescence of single cells or particles in a stream.

A short description of data set [6]: Neuroprotective activity against in OGD/R-induced rat cortical neuron apoptosis assessed as early apoptotic cells pretreated at 1.8 uM for 24 hrs followed by subjected to OGD for 2 hrs measured after 24 hrs under normoxic condition by PI/FITC-H staining based flow cytometry (reference value: 58.46%). It is filed as functional, Cortical neurone.
Data set [7] can be described thus: Neuroprotective activity against in OGD/R-induced rat cortical neuron apoptosis assessed as late apoptotic cells pretreated at 1.8 uM for 24 hrs followed by subjected to OGD for 2 hrs measured after 24 hrs under normoxic condition by PI/FITC-H staining based flow cytometry (reference value: 6.31%). It is filed as functional, Cortical neurone.
Data set [8] can be described thus: Neuroprotective activity against in OGD/R-induced rat cortical neuron apoptosis assessed as necrotic cells pretreated at 1.8 uM for 24 hrs followed by subjected to OGD for 2 hrs measured after 24 hrs under normoxic condition by PI/FITC-H staining based flow cytometry (reference value: 3.68%). It is filed as functional, Cortical neurone.
In data set [9] the test system is Cortical neurone. The experiment in a line: Neuroprotective activity against in OGD/R-induced rat cortical neuron cytotoxicity assessed as decrease in cell viability pretreated at 1.8 uM for 24 hrs followed by subjected to OGD for 2 hrs measured after 24 hrs under normoxic condition i n presence of ML385 by MTT assay. It is filed as functional, tissue-based. The method, boiled down:
as §1

For data set [10], the system named is Cortical neurone. The experiment in a line: Neuroprotective activity against in OGD/R-induced rat cortical neuron cytotoxicity assessed as activation of NO/cGMP/PKG pathway by measuring increase in PKG expression pretreated at 1.8 uM for 24 hrs followed by subjected to OGD for 2 hrs measured after 24 hrs under normoxic condition by Western blot analysis. It is filed as functional, tissue-based. Background: Immunoblotting shows a protein as a band on a membrane.

Data set [11] has as its system Cortical neurone. The experiment in a line: Neuroprotective activity against in OGD/R-induced rat cortical neuron cytotoxicity assessed as activation of NO/cGMP/PKG pathway by measuring increase in cGMP level pretreated at 1.8 uM for 24 hrs followed by subjected to OGD for 2 hrs measured after 24 hrs under normoxic condition in presence of NS2028 by ELISA. It is filed as functional, tissue-based. On the technique in general: In an ELISA, binding on a coated surface is turned into a signal by an enzyme label.

Data set [12] concerns Cortical neurone. The experiment in a line: Neuroprotective activity against in OGD/R-induced rat cortical neuron cytotoxicity assessed as activation of NO/cGMP/PKG pathway by measuring increase in PKG expression pretreated at 1.8 uM for 24 hrs followed by subjected to OGD for 2 hrs measured after 24 hrs under normoxic condition in presence of NS2028 by Western blot analysis. It is filed as functional, tissue-based.

Data set [13] relates to Rattus norvegicus. As to the kind of experiment: Neuroprotective activity against middle cerebral artery occlusion-induced ischemia-reperfusion injury Sprague-Dawley rat model assessed as decrease in cerebral edema degree at 95 to 9500 microg/kg, iv pretreated for 2 hrs followed by reperfusion measured after 24 hrs. It is filed as functional, organism-based. The following applies: dose 95-9500 µg/kg. The method, boiled down:
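Male SD rats (N = 8/group) were dosed iv at 95, 950 or 9500 μg/kg 2 h before 2 h MCAO (nylon suture, chloral hydrate anesthesia), then reperfused. Where used, PTIO 1 mg/kg iv was given 30 min before compound. At 24 h, blinded assessment covered Longa deficit score, TTC-stained 2 mm sections (infarct area/whole area), and edema by wet/dry weight.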

In data set [14] the test system is Rattus norvegicus. The experiment in a line: Neuroprotective activity against middle cerebral artery occlusion-induced ischemia-reperfusion injury Sprague-Dawley rat model assessed as decrease in brain infarct volume at 95 to 9500 microg/kg, iv treated immediately reperfusion in presence of PTIO measured after 24 hrs. Conditions: dose 95-9500 µg/kg. It is filed as functional, organism-based. The method, boiled down: (§2)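 Male SD rats (12 weeks, 200–220 g; N = 8/group) underwent MCAO under […] (350 mg/kg) using a nylon intraluminal suture for 2 h, then reperfusion. Compound (95, 950 or 9500 μg/kg) was given iv immediately after reperfusion; where used, PTIO 1 mg/kg iv was given 30 min before. At 24 h, blinded scoring covered Longa neurological deficit, TTC infarct area/whole area, and edema from wet/dry brain weight (105 °C, 24 h).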

Data set [15] concerns Rattus norvegicus. As to the kind of experiment: Neuroprotective activity against middle cerebral artery occlusion-induced ischemia-reperfusion injury Sprague-Dawley rat model assessed as decrease in neurologic deficit scores at 95 to 9500 microg/kg, iv treated immediately reperfusion in presence of PTIO measured after 24 hrs. It is filed as functional, organism-based. The following applies: dose 95-9500 µg/kg. The method, boiled down:
as §2

Data set [16] has as its system Rattus norvegicus. As to the kind of experiment: In vivo activation of Nrf2 middle cerebral artery occlusion-induced ischemia-reperfusion injury Sprague-Dawley rat model assessed as phosphorylation at 950 microg/kg, iv treated immediately reperfusion measured after 24 hrs. It is filed as functional, organism-based. The following applies: dose 950.0 µg/kg. The essentials:
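Paraffin sections (3 μm) from MCAO rats were immunostained with anti-phospho-Nrf2 (1:100) and DAB, then scored blinded by average optical density over five fields per sample.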

Data set [17] concerns Rattus norvegicus. The experiment in a line: Neuroprotective activity against middle cerebral artery occlusion-induced ischemia-reperfusion injury Sprague-Dawley rat model assessed as increase in NQO1 expression in cerebral ischemic penumbra at 950 microg/kg, iv treated immediately reperfusion measured after 24 hrs. It is filed as functional, organism-based. Conditions: dose 950.0 µg/kg. The method, boiled down:
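MCAO rat brain paraffin sections (3 μm) were blocked with 10% goat serum and stained by IHC for NQO-1 and HO-1 (1:200) and phospho-Nrf2 (1:100), with DAB detection and rabbit IgG as negative control. Average optical density of positive cells was scored blinded over five fields per sample.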

The test system of data set [18] is Rattus norvegicus. The experiment in a line: Neuroprotective activity against middle cerebral artery occlusion-induced ischemia-reperfusion injury Sprague-Dawley rat model assessed as increase in CD31 expression in cerebral ischemic penumbra at 95 to 950 microg/kg, iv treated immediately reperfusion measured after 24 hrs by immunofluoresence assay. It is filed as functional, organism-based. The following applies: dose 95-950 µg/kg.

In data set [19] the test system is Rattus norvegicus. As to the kind of experiment: Neuroprotective activity against middle cerebral artery occlusion-induced ischemia-reperfusion injury Sprague-Dawley rat model assessed as increase in Ki67+ cells in cerebral ischemic penumbra at 95 to 950 microg/kg, iv treated immediately reperfusion measured after 24 hrs by immunofluoresence assay. Conditions: dose 95-950 µg/kg. It is filed as functional, organism-based.

Data set [20] has as its system Rattus norvegicus. As to the kind of experiment: Neuroprotective activity against middle cerebral artery occlusion-induced ischemia-reperfusion injury Sprague-Dawley rat model assessed as increase in AuroraB + cells in cerebral ischemic penumbra at 95 to 950 microg/kg, iv treated immediately reperfusion measured after 24 hrs by immunofluoresence assay. It is filed as functional, organism-based. Conditions: dose 95-950 µg/kg.

On to `O=C(/C(=C/c1ccccc1)C[N+](=O)[O-])c1ccccc1`, for which the half-life at 200 µM in data set [1] was 1.1 h. The Activity in data set [2] was 0.0299 h⁻¹; in [6] it was 7.21%; in [7], 1.72%; in data set [8], 1.28%. This compound returned a solubility in data set [3] of 33.2 µg/mL (≈ 124 µM). The Drug metabolism result in data set [4] is listed as “Metabolite_Detected”. Also, in data set [5], the viability at 1.8 µM was found to be 69.8%. In addition, the result with Cortical neurone [9], with Cortical neurone [10], in the data set with Rattus norvegicus [13], in the data set with Rattus norvegicus [16], in the data set on Rattus norvegicus [17] and in the data set on Rattus norvegicus [18] was Active. In addition, the outcome with Rattus norvegicus [19] and in the data set on Rattus norvegicus [20] was Active. Further, the outcome with Cortical neurone [11], in the data set on Cortical neurone [12], in the data set with Rattus norvegicus [14] and with Rattus norvegicus [15] was inactive.

As a reminder, the half-life is the time in which the quantity being followed falls by half. Usually solubility stands for how much of the substance goes into solution per volume. High values mean a readily soluble substance, low ones a poorly soluble substance.
